T cell HTS: modulates CD8 T cell binding to vesicles; 2C CD8+ T cell-vesicle binding, flow cytometry; hits give low values; response (vesicle binding), % at 7 µM; 330,000 compounds, 0.068% hits;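 active = response, share of CD8 T cells binding vesicles, and their 90th percentile fluorescence all below set limits, cut at about 80% in these data, passing the limit was not always enough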;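 also: values below 100% mean blocked vesicle binding to the CD8+ T cells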
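Material: 2C TCR transgenic mouse naive CD8+ T cells, MACS-purified. Also added: QL9-charged Drosophila Ld/ICAM-1/B7-1 vesicles. Timing: binding 1.5 h at 37 °C. Measured by: high-throughput flow cytometry with anti-B7-1 and anti-CD8 staining. Read-out: percent CD8+ FL2 mean versus row control. Controls: Unloaded micro-vesicles (low), QL9 vesicles with 0.7% DMSO (high).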
NR3A LBD binder: modulators (binders) of human NR3A ligand-binding domain; 340,000 compounds, 2.5% hits; Tm shift relative to glycine control, % at 25 µM; NR3A LBD differential scanning fluorimetry, Tm shift; 0% = protein alone, 100% = glycine-bound protein; AID 1259313;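 active = melting temperature shift of at least 10% of the positive control shift, at one fixed dose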
JMJD2C inh: inhibitors of human GASC-1 (JMJD2C) demethylase; Q9H3R0; GST-JMJD2C(1-420) H3K9me3 demethylation, DELFIA europium; inhibition, % at 2.35 µM; 330,000 compounds, 0.069% hits;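 active = more than half of a compound's replicate wells show inhibition beyond 50%, single wells judged on their own value; inconclusive = some, but no more than half, of replicates pass 50% inhibition; inactive = no replicate passes 50% inhibition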;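 also: signal counts dimethyl H3K9 product captured on neutravidin plate; 0% = median of DMSO wells and 100% = 0.3 times that DMSO median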
Target sequence (Q9H3R0 1-420 limits assumed): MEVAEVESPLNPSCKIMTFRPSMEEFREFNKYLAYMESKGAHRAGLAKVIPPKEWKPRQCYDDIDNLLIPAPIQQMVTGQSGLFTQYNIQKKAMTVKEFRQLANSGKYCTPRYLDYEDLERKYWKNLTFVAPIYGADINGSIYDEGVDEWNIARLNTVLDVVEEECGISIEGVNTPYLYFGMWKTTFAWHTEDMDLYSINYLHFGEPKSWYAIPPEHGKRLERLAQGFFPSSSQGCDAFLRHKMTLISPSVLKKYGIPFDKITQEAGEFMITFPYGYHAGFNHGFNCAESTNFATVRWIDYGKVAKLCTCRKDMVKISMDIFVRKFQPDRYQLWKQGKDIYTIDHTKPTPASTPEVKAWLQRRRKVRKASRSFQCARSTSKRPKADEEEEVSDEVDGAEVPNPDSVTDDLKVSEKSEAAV
Rtt109 HAT inh: inhibitors of Candida albicans Rtt109/Vps75 histone acetyltransferase | 330,000 compounds, 0.16% hits | purified Rtt109/Vps75, ThioGlo CoA-SH fluorescence, 4 h | Q5AAJ8 | inhibition, % at 34.9 µM;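 active = inhibition of at least 50% in every replicate; inconclusive = best replicate reaches 50% inhibition but some replicates fall short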
An asterisk follows results filed as active; i = inactive; ? = inconclusive; nt = no result given. The list is not random: actives were taken first. Their share in the collection is about 2.8%.

SMILES	T cell HTS	NR3A LBD binder	JMJD2C inh	Rtt109 HAT inh
Cc1ccc(/C=C2/CNC/C(=C/c3ccc(C)cc3)C2=O)cc1	nt	30.8*	nt	-0.3
COc1ccc(/C=C/C(=O)OCC(=O)NC(C)CCc2ccccc2)cc1 (stereo unspecified)	355.5	-1.1	-12.7	1.8
O=C(N/N=C/c1cc2c(cc1Br)OCO2)c1cc2ccccc2o1	349.4	13.2*	-0.8	0.2
CCOC(=O)CN1C(=O)Nc2ccc(Br)cc2C1c1ccccc1 (stereo unspecified)	231.8	-1.2	-37.4	4.2
Cc1cc(NC(=O)C(C)SCC(=O)N(C)CC(=O)Nc2ccc(F)cc2)no1 (stereo unspecified)	i	-1.9	-1.5	3.2
CCc1cc(-c2[nH]ncc2-c2ccc([N+](=O)[O-])cc2)c(O)cc1OC	nt	29.0*	-0.4	-1.5
O=C(COc1ccc([N+](=O)[O-])cc1)N(C1CCCCC1)C1CCS(=O)(=O)C1 (stereo unspecified)	220.7	-0.8	?	34.5
COC(=O)c1cc(S(=O)(=O)NCc2cc(OC)c(OC)c(OC)c2)cn1C	177.6	-2.4	2.1	-16.8
O=C(CS(=O)(=O)Cc1ccccc1)Nc1ccc2c(c1)OCO2	316.1	0.5	-13.2	14.8
O=C(CSc1nnc2ccccn12)Nc1cccc(S(=O)(=O)N2CCOCC2)c1	562.0	10.2*	9.6	5.4
O=C(O)CC1(CC(=O)Nc2nccs2)CCCCC1	nt	-2.3	nt	7.8
O=C(c1cnc(Cl)c(Cl)c1)N1CCN(S(=O)(=O)c2ccc3ccccc3c2)CC1	nt	0.3	nt	-4.1
CCCOC(=O)c1c(-c2ccc(OC)cc2)oc2ccc(-c3ccc(OC)nc3)cc12	568.6	14.8*	6.0	-2.6
Cc1cccc(NC(=O)c2cccc(NS(=O)(=O)c3ccc(Cl)cc3)c2)c1	333.8	12.0*	-7.5	9.2
CN(C)S(=O)(=O)c1ccc(NC(=O)c2ccc3ncsc3c2)cc1	180.1	16.8*	2.6	nt
C/C(=N\NC(=O)c1nnn(-c2nonc2N)c1CN(C)c1ccccc1)c1ccccc1O	255.3	13.9*	18.8	9.2
COc1ccc(NC(=O)c2[nH]c(C)c(C(C)=O)c2C)cc1Cl	243.5	-10.9	5.3	6.9
O=C(N/N=C/c1ccc(Cl)cc1)c1ccc2c(c1)OCO2	69.0	-0.5	0.7	10.7
COc1ccccc1NS(=O)(=O)c1cc(NC(=O)c2sc3cc(Cl)ccc3c2Cl)ccc1C	i	-5.2	0.6	nt
Clc1ccc2c(c1)nc1n2CCCC1	181.2	15.0*	6.5	1.0
O=C(CSc1ccccn1)C12CC3CC(CC(C3)C1)C2	191.6	12.5*	-3.2	-3.8
COc1ccc(NC(=O)Cn2c(=O)n(CC(=O)NCc3ccco3)c(=O)c3ccccc32)cc1	424.2	0.5	-1.0	-2.9
Cc1nc2ccc(C(=O)N/N=C/c3cc([N+](=O)[O-])ccc3O)cc2[nH]1	295.7	-2.1	57.6*	-6.4
OCCCNc1ncnc2sc(-c3ccccc3)cc12	385.4	-1.0	0.2	13.4
O=C(CN1c2ccccc2Sc2ccccc21)NNC(=S)Nc1ccc(Cl)cc1Cl	163.5	21.4*	4.0	-45.1
SMILES	T cell HTS	NR3A LBD binder	JMJD2C inh	Rtt109 HAT inh
O=C(CSc1nc(-c2cccs2)cc(C(F)(F)F)n1)Nc1cc(OCC(F)(F)C(F)F)cc([N+](=O)[O-])c1	136.2	10.2*	-5.2	8.1
Cc1cccc(C(=O)Nc2ccc(C(=O)/C=C/c3cccnc3)cc2)c1	229.2	24.2*	-1.6	0.5
COc1ccc(Nc2ccc(Cl)nn2)cc1	789.0	-1.8	-17.5	-2.0
N#Cc1ccc(-c2ccc(OCC(=O)NN=Cc3ccncc3)cc2)cc1	351.4	-2.4	6.9	-1.4
COc1ccc(OC)c(S(=O)(=O)Nc2ccc(C(C)=O)cc2)c1	565.3	11.2*	-5.0	-4.7
COc1ccc(NS(=O)(=O)c2cccc(NC(=O)c3ccc(Cl)nc3)c2)cc1	135.3	0.7	4.6	4.4
C/C(=N\N=C(/N)SC1CC(=O)N(c2ccc(Cl)cc2)C1=O)c1cccs1 (stereo unspecified)	52.1	18.3*	0.9	15.9
O=c1cc(-c2ccc(O)cc2)oc2c(-c3c(O)cc(O)c4c(=O)cc(-c5ccc(O)cc5)oc34)c(O)cc(O)c12	670.0	21.4*	nt	0.5
CC1CCc2c(sc(/N=C/c3cccnc3)c2C(N)=O)C1 (stereo unspecified)	125.6	11.0*	1.2	nt
CC(=O)c1ccc(NC(=O)CSc2nnc(NC(=O)C3CC3)s2)cc1	i	24.9*	1.8	-9.4
COc1cc(C(=O)N/N=C/c2ccc(OC(=O)c3cccc(C)c3)cc2)ccc1O	352.6	22.2*	3.5	0.0
COc1cccc(NC(=O)Nc2cc(C)ccc2OC)c1	228.4	-3.7	11.6	0.3
O=C(O)c1ccc(CNC(=O)c2ccc3c(c2)C(=O)N(Cc2cccnc2)C3=O)cc1	258.1	-1.1	9.8	-4.9
COc1ccc(-c2nc(-c3ccc(O)cc3O)cs2)cc1OC	nt	26.2*	-1.3	8.0
O=C(Nc1ccccc1)c1cccc(N2C(=O)C3C4C=CC(C4)C3C2=O)c1 (stereo unspecified)	202.9	0.5	2.5	0.5
O=C(c1nc2ccccn2c1CNCCCn1nnc2ccccc21)N1CCOCC1	202.3	-3.1	2.9	0.5
CCOC(=O)C(C)Sc1nc(C2CC2)cc(C(F)(F)F)c1C#N (stereo unspecified)	357.1	1.4	2.2	4.8
CCOc1ccc(OCC(=O)Nc2ccc(OC)cc2[N+](=O)[O-])cc1	208.0	-2.5	-11.5	nt
COc1ccc(-c2nc(CCl)cs2)cc1OC	683.4	0.8	-7.9	1.3
O=C(Nc1ccc(OCc2ccccc2)cc1)c1ccccc1	330.3	-6.8	-2.0	-6.8
CNC(=O)CC1C(=O)N(Cc2ccccc2)C(=S)N1NC(=O)c1cccc(F)c1 (stereo unspecified)	467.8	14.0*	7.1	4.6
Cc1ccc(NC(=O)C(OC(=O)c2ccccc2Cl)c2ccccc2)cc1Cl (stereo unspecified)	363.8	19.5*	1.5	5.9
O=C(Nc1nc2ccc(SC(F)F)cc2s1)c1ccc(NS(=O)(=O)c2ccc(F)c(F)c2)cc1	111.8	47.1*	8.6	-3.8
O=C(Nc1ccc(-c2nc3ccccc3[nH]2)cc1)c1ccc(N2C(=O)CCC2=O)cc1	274.5	24.2*	14.1	-4.2
CN1CCN(S(=O)(=O)c2ccccc2)C(c2ccccc2)C1 (stereo unspecified)	212.8	3.2	-10.7	1.8
O=C(Nc1ccc(Br)cc1)c1ccc2ncsc2c1	577.3	26.5*	-1.0	-0.2
O=C(NNC(=O)c1ccc(Cl)cc1Cl)Nc1ccccc1	170.3	0.6	7.8	6.7
COc1cc(C(c2nnnn2C(C)(C)C)N2CCN(c3nc4ccccc4s3)CC2)ccc1O (stereo unspecified)	186.2	-0.9	-2.8	65.8*
CC(=O)Nc1ccc2cc3ccc(NC(C)=O)cc3nc2c1	299.7	10.3*	-24.9	6.4
O=C(Nc1ccc(Cl)c(C(F)(F)F)c1)c1ccncc1	186.6	-1.5	4.2	-0.1

Assay outcomes: PubChem BioAssay, several laboratories
